From ChEMBL document CHEMBL4680106, “Rational Design of Dimeric Lysine N-Alkylamides as Potent and Broad-Spectrum Antibacterial Agents” (J Med Chem, 2018)
Converted amounts (≈) assume the structure as drawn. The source made the active and inactive calls. No cut-off for these calls is given here.

Legend:
[1] = test system: Escherichia coli; experiment: Antimicrobial activity against Escherichia coli ATCC 25922 assessed as inhibition of bacterial growth by broth microdilution method; assay type: functional
[2] = test system: Pseudomonas aeruginosa; experiment: Antimicrobial activity against Pseudomonas aeruginosa ATCC 27853 assessed as inhibition of bacterial growth by broth microdilution method; assay type: functional
[3] = test system: Staphylococcus epidermidis; experiment: Antimicrobial activity against methicillin-resistant Staphylococcus epidermidis RP62A assessed as inhibition of bacterial growth by broth microdilution method; assay type: functional
In short: (§1)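 Broth microdilution following a previously reported procedure. MIC was taken as the lowest concentration with no turbidity, meaning complete growth inhibition over the incubation period.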

[4] = test system: Staphylococcus aureus; experiment: Antimicrobial activity against methicillin-resistant Staphylococcus aureus ATCC 33591 assessed as inhibition of bacterial growth by broth microdilution method; assay type: functional; in short: as §1
[5] = test system: Enterococcus faecalis; experiment: Antimicrobial activity against vancomycin-resistant Enterococcus faecalis assessed as inhibition of bacterial growth by broth microdilution method; assay type: functional; in short: as §1
[6] = Induction of hemolysis in human RBC incubated for 1 hr; assay type: cell-based, Erythrocyte; details: human red blood cells (erythrocytes)
In short: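 Human RBCs pelleted at 3000 rpm for 10 min and made 5% v/v in 1x PBS, mixed 1:1 with compound at several concentrations, 37 °C for 1 h. Spun at 3500 rpm for 10 min; diluted supernatant read at 540 nm. Hemolysis % referenced to 2% Triton X-100 (100%) and PBS (0%). Three repeats, duplicates each.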

[7] = test system: Staphylococcus aureus; experiment: Bactericidal activity against methicillin-resistant Staphylococcus aureus ATCC 33591 assessed as bacterial killing by measuring reduction in bacterial colony count at 64 times MIC incubated for 2 hrs by time-kill kinetics method; assay type: functional, organism-based
In short: (§2)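 MRSA were grown in tryptic soy broth to 10^6 CFU/mL and exposed to compound at multiples of MIC, sampled for up to 2 h. Aliquots were diluted 10^2–10^4-fold and plated on TSB agar, incubated 24 h at 37 °C, and colonies counted. Run three times.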

[8] = test system: Staphylococcus aureus; experiment: Antimicrobial activity against methicillin-resistant Staphylococcus aureus ATCC 33591 grown under presence of test compound at 1/2 MIC assessed as inhibition of bacterial growth measured after 14 passages by broth microdilution method relative to wild type; assay type: functional
In short: (§3)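 Initial MIC by the standard broth microdilution procedure. Bacteria from the 1/2 MIC wells were made into a suspension of about 10^6 CFU/mL, incubated with compound at 37 °C for 24 h, and the MIC was measured again. This was repeated daily for 14 passages.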

[9] = test system: Escherichia coli; experiment: Antimicrobial activity against Escherichia coli ATCC 25922 grown under presence of test compound at 1/2 MIC assessed as inhibition of bacterial growth measured after 14 passages by broth microdilution method relative to wild type; assay type: functional, organism-based; in short: as §3
[10] = test system: Staphylococcus aureus; experiment: Bactericidal activity against methicillin-resistant Staphylococcus aureus ATCC 33591 assessed as bacterial killing at 6.25 to 12.5 ug/ml incubated for 2 hrs by time-kill kinetics method; assay type: functional, organism-based; details: dose 6.25-12.5 µg/ml; in short: as §2
[11] = test system: Cell membrane; experiment: Induction of cell membrane disruption in Escherichia coli ATCC 25922 at 2 times MIC incubated for 2 hrs by DAPI and PI staining based optical microscopy
In short: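 Cells grown to ~2 × 10^6 cells, exposed 2 h, pelleted at 3000g for 15 min and PBS-washed. Stained with PI (5 µg/mL) then DAPI (10 µg/mL in water), each 15 min in the dark at 0 °C, then PBS-washed. Untreated controls handled identically. Imaged by 100x oil-immersion light microscopy; three repeats, duplicates each.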

[12] = test system: Cell membrane; experiment: Induction of cell membrane disruption in methicillin-resistant Staphylococcus aureus ATCC 33591 at 2 times MIC incubated for 2 hrs by DAPI and PI staining based optical microscopy
In short: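 Bacteria at about 2 × 10^6 cells were treated at 2 × MIC for 2 h, then centrifuged and washed in PBS. They were stained with PI (5 µg/mL) and then DAPI (10 µg/mL), each for 15 min in the dark at 0 °C. Imaged by oil-immersion light microscopy at 100×. Untreated controls were processed identically. Three runs in duplicate.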

[13] = test system: Cell membrane; experiment: Induction of cell membrane integrity loss in methicillin-resistant Staphylococcus aureus ATCC 33591 at 5 ug/ml incubated for 2 hrs by TEM analysis; details: dose 5.0 µg/ml
[14] = test system: Escherichia coli; experiment: Inhibition of biofilm formation in Escherichia coli ATCC 25922 at 3 ug/ml incubated overnight by crystal violet staining based method; assay type: functional
In short: (§4)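 Overnight-grown (12 h) bacteria diluted 1:100 into 10% MHII broth and incubated with compound overnight at 37 °C. OD600 recorded, then biomass by crystal violet, expressed as CV OD/growth OD and normalized to untreated control. Triplicate, mean ± STDEV.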

[15] = test system: Cell membrane; experiment: Induction of membrane depolarization in methicillin-resistant Staphylococcus aureus ATCC 33591 assessed as induction of membrane potential loss at 5 ug/ml incubated for 30 mins by DiSC3(5) dye based bacterial membrane depolarization assay; details: dose 5.0 µg/ml
In short: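 Mid-log MRSA were washed and resuspended at 10^8 CFU/mL in a 1:1:1 mix of 5 mM glucose, 5 mM HEPES and 100 mM KCl, with 2 µM DiSC3(5). Fluorescence (ex 622/em 670 nm) was read at room temperature until it reached its minimum after about 20 min. Compound was then added and the fluorescence rise recorded. Untreated negative control. Three runs in duplicate.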

[16] = test system: Escherichia coli; experiment: Inhibition of biofilm formation in Escherichia coli ATCC 25922 at 1.5 ug/ml incubated overnight by crystal violet staining based method; assay type: functional; in short: as §4
[17] = test system: Staphylococcus aureus; experiment: Bactericidal activity against methicillin-resistant Staphylococcus aureus ATCC 33591 assessed as bacterial killing by measuring reduction in bacterial colony count at 16 to 32 x MIC measured within 10 mins by time-kill kinetics method; details: dose 16-32 x MIC; time min <=10

| SMILES | MIC [1] | MIC [2] | MIC [3] | MIC [4] | MIC [5] | HC50 at 1 h [6] | also measured |
| --- | --- | --- | --- | --- | --- | --- | --- |
| NCCCC[C@H](NC(=O)c1ccc(C(=O)N[C@@H](CCCCN)C(=O)NCc2ccc(-c3ccccc3)cc2)cc1)C(=O)NCc1ccc(-c2ccccc2)cc1 | 3 µg/mL (≈ 3.98 µM) | 12 µg/mL (≈ 15.9 µM) | 6 µg/mL (≈ 7.97 µM) | 3 µg/mL (≈ 3.98 µM) | inactive | > 250 µg/mL |  |
| CCCCCCCCCCCCCNC(=O)[C@H](CCCCN)NC(=O)c1ccc(C(=O)N[C@@H](CCCCN)C(=O)NCCCCCCCCCCCCC)cc1 | inactive | inactive | 6 µg/mL (≈ 7.64 µM) | 6 µg/mL (≈ 7.64 µM) | inactive |  |  |
| CCn1cc(C(=O)O)c(=O)c2cc(F)c(N3CCNCC3)cc21 [NORFLOXACIN] |  |  |  |  |  |  | Activity [7]: inactive; Ratio [8]: >80 |
| CCCCCCCCCCCCNC(=O)[C@H](CCCCN)NC(=O)c1ccc(C(=O)N[C@@H](CCCCN)C(=O)NCCCCCCCCCCCC)cc1 | 3 µg/mL (≈ 3.96 µM) | 12 µg/mL (≈ 15.8 µM) | 6 µg/mL (≈ 7.92 µM) | 3 µg/mL (≈ 3.96 µM) | inactive | > 250 µg/mL |  |
| CCCCCCCCCCNC(=O)[C@H](CCCCN)NC(=O)c1ccc(C(=O)N[C@@H](CCCCN)C(=O)NCCCCCCCCCC)cc1 | 3 µg/mL (≈ 4.28 µM) | inactive | 6 µg/mL (≈ 8.56 µM) | 1.5 µg/mL (≈ 2.14 µM) | 3 µg/mL (≈ 4.28 µM) | 250 µg/mL |  |
| CCCCCCCCCNC(=O)[C@H](CCCCN)NC(=O)c1ccc(C(=O)N[C@@H](CCCCN)C(=O)NCCCCCCCCC)cc1 | 0.75 µg/mL (≈ 1.11 µM) | 3 µg/mL (≈ 4.46 µM) | 1.5 µg/mL (≈ 2.23 µM) | 0.75 µg/mL (≈ 1.11 µM) | 3 µg/mL (≈ 4.46 µM) | 180 µg/mL | Activity [9]: Active; Activity [10]: inactive; Activity [11]: Active; Activity [12]: Active; Activity [13]: Active; Activity [8]: Active; inhibition at 3 µg/mL [14]: 70%; Activity [15]: Active; inhibition at 1.5 µg/mL [16]: 50%; Activity [17]: 3.74 log10CFU/ml |
| CCCCCCCCCCCCCCNC(=O)[C@H](CCCCN)NC(=O)c1ccc(C(=O)N[C@@H](CCCCN)C(=O)NCCCCCCCCCCCCCC)cc1 | inactive | inactive | inactive | inactive | inactive |  |  |
| CCCCCCCCNC(=O)[C@H](CCCCN)NC(=O)c1ccc(C(=O)N[C@@H](CCCCN)C(=O)NCCCCCCCC)cc1 | 0.75 µg/mL (≈ 1.16 µM) | 3 µg/mL (≈ 4.65 µM) | 3 µg/mL (≈ 4.65 µM) | 1.5 µg/mL (≈ 2.33 µM) | inactive | > 250 µg/mL |  |
| CCCCCCNC(=O)[C@H](CCCCN)NC(=O)c1ccc(C(=O)N[C@@H](CCCCN)C(=O)NCCCCCC)cc1 | inactive | inactive | inactive | inactive | inactive |  |  |
| CCCCCCCNC(=O)[C@H](CCCCN)NC(=O)c1ccc(C(=O)N[C@@H](CCCCN)C(=O)NCCCCCCC)cc1 | 6 µg/mL (≈ 9.73 µM) | inactive | inactive | inactive | inactive |  |  |
